Converted amounts (≈) assume the structure as drawn. The source made the active and inactive calls. The rule behind the calls is not given here.
What was measured:
Homo sapiens [1] = assay: Toxicity in human assessed as change in reticulocyte count at 600 to 800 mg, po administered as single dose with meal on day 1 and day 15 followed by bid with meal on day 2 to day 14 measured during compound treatment; type: organism-based; conditions: in vivo
[2] = AUC (0 to t) in female rat at 15 mg/kg, po; type: ADME, organism-based; design: dose 15 mg/kg, route oral; conditions: plasma
In short: (§1)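 Rat PK by gender, with single oral doses of 5, 15 and 45 mg/kg and an iv dose of 5 mg/kg. Tmax, Cmax, T1/2 and AUC0−t were reported per gender.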

Rattus norvegicus [3] = assay: Toxicity in female rat assessed as effect on hematocrit level at 200 to 300 mg/kg/day, po bid administered for 4 weeks (reference value: 39.08%); type: organism-based; design: route oral; conditions: in vivo, 672 h
Enterococcus faecalis [4] = assay: Antibacterial activity against vancomycin-sensitive/high-level gentamycin-resistant Enterococcus faecalis isolate HH22 in po dosed mouse systemic infection model; type: functional; conditions: EnGen0297, po
Staphylococcus aureus [5] = assay: Antibacterial activity against methicillin-resistant Staphylococcus aureus; type: functional
Rattus norvegicus [6] = assay: Toxicity in female rat assessed as effect on hematocrit level at 100 mg/kg/day, po bid administered for 4 weeks (reference value: 39.08%); type: organism-based; design: route oral; conditions: in vivo, 672 h
[7] = Tmax in po dosed mouse; type: ADME, organism-based; conditions: in vivo
Staphylococcus aureus [8] = assay: Antibacterial activity against Staphylococcus aureus measured after 10 serial passages; type: functional
[9] = Half life in female rat at 5 mg/kg, po; type: ADME, organism-based; design: dose 5 mg/kg, route oral; conditions: in vivo
Mus musculus = assay: Dose normalized Cmax in po dosed mouse; type: ADME, organism-based; conditions: in vivo
Staphylococcus aureus [10] = assay: Antibacterial activity against methicillin-sensitive Staphylococcus aureus isolate 15 in po dosed mouse systemic infection model; type: functional; conditions: isolate 15, po
Enterococcus = assay: Bacteriostatic activity against vancomycin-sensitive Enterococcus; type: functional
[11] = system: Streptococcus dysgalactiae subsp. equisimilis; assay: Antibacterial activity against Streptococcus equisimilis; type: functional
Rattus norvegicus [12] = assay: Toxicity in female rat assessed as effect on platelet count at 100 mg/kg/day, po bid administered for 4 weeks (reference value: 654.6 x 10^9/L); type: organism-based; design: route oral; conditions: in vivo, 672 h
Staphylococcus aureus [13] = assay: Antibacterial activity against methicillin-resistant Staphylococcus aureus isolate 0605 in mouse thigh infection model assessed as reduction of log10 CFU per thigh at 80 mg/kg, po; type: functional
[14] = AUC (0 to 24 hrs) in female rat at 200 mg/kg/day, po bid administered for 4 weeks; type: ADME, organism-based; design: dose 200 mg/kg/day, time < 24 hr, route oral; conditions: plasma
In short: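 Repeat-dose toxicity study in rats (10/gender/group) dosed orally twice daily for 4 weeks, then a 4-week recovery period; the top dose was raised from 200 to 300 mg/kg/day on day 15. Blood was taken on days 1, 14 and 28 for toxicokinetics, and AUC0−24 was reported for females.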

Staphylococcus aureus [15] = assay: Antibacterial activity against methicillin-resistant Staphylococcus aureus isolate 0605; type: functional
Homo sapiens [16] = assay: Toxicity in fasted human at 50 to 1800 mg, po; type: organism-based; conditions: in vivo
In short: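 Randomized, double-blind, placebo-controlled single ascending dose study in healthy Chinese subjects under fasting conditions. Eight groups received single oral doses of 50, 100, 200, 400, 800, 1200, 1600 or 1800 mg, with tolerability assessed.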

[17] = Tmax in fasted human at 900 mg, po administered as single dose; type: ADME, organism-based; conditions: in vivo
In short: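 Randomized single-dose, three-period Latin-square crossover in 12 healthy volunteers (six per gender), fasting. Single oral doses of 300, 600 and 900 mg were separated by a 1-week washout. PK parameters were derived by noncompartmental analysis.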

[18] = Elimination half life in human at 900 mg, po administered as single dose at 30 mins post fat meal; type: ADME, organism-based; conditions: in vivo, read-out: beta t1/2 (converted)
In short: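 Crossover study in 12 subjects (six of each sex). Each got a single oral 900 mg dose either fasted or 30 min after a fat-containing meal.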

Streptococcus pneumoniae = assay: Antibacterial activity against penicillin-resistant Streptococcus pneumoniae isolate 0613; type: functional
Rattus norvegicus [19] = assay: Toxicity in female rat assessed as effect on mean corpuscular hemoglobin level at 200 to 300 mg/kg/day, po bid administered for 4 weeks (reference value: 19.5 pg); type: organism-based; design: route oral; conditions: in vivo, 672 h
[20] = AUC (0 to t) in male rat at 5 mg/kg, iv; type: ADME, organism-based; design: dose 5 mg/kg, route intravenous; conditions: plasma; in short: as §1
[21] = AUC (0 to 24 hrs) in human at 600 mg, po administered as single dose with meal measured on day 15; type: ADME, organism-based; design: time < 24 hr, dose 600 mg, route oral; conditions: plasma
In short: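 Randomized, double-blind, placebo-controlled multiple-dose study in 32 healthy subjects (half male, half female). Subjects took 28 oral doses of 600 or 800 mg over 15 days, each with a meal. A single dose was given on days 1 and 15 for full PK, and doses were given Q12h from day 2 to day 14. AUC0−24 was measured on days 1 and 15.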

Staphylococcus aureus [22] = assay: Antibacterial activity against Staphylococcus aureus measured after 4 serial passages; type: functional
Staphylococcus aureus [23] = assay: Antibacterial activity against methicillin-resistant Staphylococcus aureus isolate 0612; type: functional
[24] = AUC (0 to infinity) in fasted human at 300 mg, po administered as single dose; type: ADME, organism-based; design: dose 300 mg, route oral, time infinity; conditions: plasma
In short: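 Single-dose, three-period Latin-square crossover in 12 healthy volunteers (6 of each gender). Each received single oral 300, 600 and 900 mg doses under fasting conditions, with a 1-week washout between doses. PK parameters, including AUC0−inf, came from a noncompartmental model.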

Rattus norvegicus [25] = assay: Dose normalized AUC (0 to t) in po dosed rat; type: ADME, organism-based; conditions: in vivo
Staphylococcus aureus [26] = assay: Antibacterial activity against methicillin-sensitive Staphylococcus aureus ATCC 29213 in mouse thigh infection model assessed as reduction of log10 CFU per thigh at 80 mg/kg, po; type: functional
In short: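 Mouse thigh infection with S. aureus ATCC29213 (MSSA), 10 animals per dosing group. Oral doses were 5, 10, 20, 40 and 80 mg/kg. The read-out was log CFU per thigh after treatment, and the reduction (ΔLogCFU/thigh) was reported.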

[27] = AUC (0 to t) in female rat at 5 mg/kg, iv; type: ADME, organism-based; design: dose 5 mg/kg, route intravenous; conditions: plasma; in short: as §1
Enterococcus faecalis [28] = assay: Antibacterial activity against vancomycin-resistant Enterococcus faecalis isolate EFL 4041 in po dosed mouse systemic infection model; type: functional; conditions: isolate EFL 4041, po
L5178Y = assay: Mutagenicity in mouse tk +/- L5178Y cells assessed as increase in gene mutation frequency at 62.5 to 1000 ug/mL in absence of S9 fraction
Staphylococcus aureus [29] = assay: Antibacterial activity against Staphylococcus aureus assessed as low frequency of spontaneous resistance; type: functional, organism-based
Rattus norvegicus [30] = assay: Toxicity in female rat assessed as effect on hemoglobin level at 20 mg/kg/day, po bid administered for 4 weeks (reference value: 141.8 g/L); type: organism-based; design: route oral; conditions: in vivo, 672 h
[31] = Half life in po dosed mouse; type: ADME, organism-based; conditions: in vivo
Rattus norvegicus [32] = species on record: Rattus norvegicus; assay: Drug uptake in rat measured over 7 days; type: ADME, organism-based; conditions: in vivo, 168 h
[33] = AUC (0 to t) in female rat at 5 mg/kg, po; type: ADME, organism-based; design: dose 5 mg/kg, route oral; conditions: plasma; in short: as §1
[34] = Cmax in fasted human at 600 mg, po administered as single dose; type: ADME, organism-based; design: dose 600 mg, route oral; conditions: in vivo
In short: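 Healthy volunteers (12; six of each sex) in a three-period Latin-square crossover. Each received single oral doses of 300, 600 and 900 mg under fasting conditions, with a 1-week washout between doses. Parameters from a noncompartmental model.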

For `O=C1C=CN(c2c(F)cc(N3C[C@H](CNc4ccon4)OC3=O)c(F)c2F)CC1` [CONTEZOLID], the Activity (Homo sapiens [1]) was “Non-toxic”, the AUC(0-t) [2] was 64700 ng·h/mL and the Activity (Rattus norvegicus [3]) was 30.6%. For the same compound, the ED50 (Enterococcus faecalis [4]) was 7.4 mg/kg, the MIC90 (Staphylococcus aureus [5]) was 0.5 µg/mL (≈ 1.22 µM) and the Activity (Rattus norvegicus [6]) was 36.48%. The Tmax [7] was 0.5 h, the MIC (Staphylococcus aureus [8]) was 4 µg/mL (≈ 9.8 µM) and the half-life [9] was 2.07 h. For the same compound, the Cmax/dose (Mus musculus) was 524 ng/mL/(mg/kg), the ED50 (Staphylococcus aureus [10]) was 5.7 mg/kg and the MIC50 (Enterococcus) was 1 µg/mL (≈ 2.45 µM). For the same compound, the MIC90 (Enterococcus) was 1 µg/mL (≈ 2.45 µM), the MIC [11] was 1 µg/mL (≈ 2.45 µM) and the MIC50 [11] was 1 µg/mL (≈ 2.45 µM). It also gave an MIC90 [11] of 1 µg/mL (≈ 2.45 µM), an Activity (Rattus norvegicus [12]) of 636.2 ×10⁹ /L and a deltalog10CFU (Staphylococcus aureus [13]) of 4.53. The AUC at 24 h [14] was 626000 ng·h/mL, the MIC (Staphylococcus aureus [15]) was 2 µg/mL (≈ 4.9 µM) and the Activity (Homo sapiens [16]) was “Non-toxic”. The Tmax [17] was 1.4 h, the half-life [18] was 2.7 h and the MIC (Streptococcus pneumoniae) was 2 µg/mL (≈ 4.9 µM). It also gave an Activity (Rattus norvegicus [19]) of 20.48 pg, an AUC(0-t) [20] of 12900 ng·h/mL and an AUC(0-t) at 24 h [21] of 72900 ng·h/mL. The MIC (Staphylococcus aureus [22]) was 2 µg/mL (≈ 4.9 µM), the MIC (Staphylococcus aureus [23]) was 2 µg/mL (≈ 4.9 µM) and the AUC(0-inf) [24] was 29200 ng·h/mL. The AUCt/dose (Rattus norvegicus [25]) was 3703 ng·h/mL/mg/kg, the deltalog10CFU (Staphylococcus aureus [26]) was 3.73 and the AUC(0-t) [27] was 25200 ng·h/mL. For the same compound, the ED50 (Enterococcus faecalis [28]) was 6.2 mg/kg, the Activity (L5178Y) was “Non-toxic” and the Activity (Staphylococcus aureus [29]) was “Active”. For the same compound, the Activity (Rattus norvegicus [30]) was 137.8 g/L, the half-life [31] was 1 h and the Drug uptake (Rattus norvegicus [32]) was “Not Active”. It also gave an AUC(0-t) [33] of 31500 ng·h/mL and a Cmax [34] of 12200 ng/mL.
